# Arbovirus inh = blocks arbovirus infection; arbovirus infection cell-based antiviral screen; inhibition, % at 10 µM; hit rate 0.37% among 200,000; in the data active = inhibition above about 30%
# Autophagy mod = alters autophagy in cells; MEF GFP-LC3 puncta imaging; test concentration mostly 10 µM; calls only at 10 µM (by protocol); hit rate 0.98% among 190,000; AID 463193;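 active = percentage of spot-positive cells more than 3 SD above its plate mean, without a fluorescence outlier flag or 80% toxicity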;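 note: spot-positive cell cutoff set from DMSO-treated cells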
# RBBP9 inh = human RBBP9 hydrolase inhibition | recombinant RBBP9, FP-Rh probe fluorescence polarization | hit rate 0.2% among 220,000 | O75884 | inhibition, % at 7.94 µM;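 active = inhibition above the campaign mean of all tested compounds plus 3 SD, cut at about 14% in these data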;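 note: plate controls were DMSO wells with RBBP9 for no effect and wells lacking RBBP9 protein for full effect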
#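 Measured by – fluorescence polarization · Test system – RBBP9 protein · Input – 2.5 µM RBBP9 dispensing solution, before mixing · Measure – percent inhibition from mP, scaled between DMSO and no-protein wells · Benchmarks – DMSO-treated enzyme wells and wells lacking RBBP9 · Times – preincubation 30 min plus labeling 45 min at 25 °C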
# Insulin prom up = MIN6 insulin promoter up-regulation; MIN6 insulin promoter-GFP reporter, high-content imaging; hits give high values; z-score at 5 µM; hit rate 0.3% among 190,000; AID 1625;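 active = z-score above 3 at 5 µM with at least 500 cells counted in the well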
# PKD1 inh = PKD1 (human) kinase inhibition; Q15139; PKD1 kinase fluorescence polarization assay; inhibition, % (test concentration not listed); hit rate 0.056% among 200,000; AID 797; in the data active = inhibition above about 50%
# Target sequence (Q15139 whole entry, looked up): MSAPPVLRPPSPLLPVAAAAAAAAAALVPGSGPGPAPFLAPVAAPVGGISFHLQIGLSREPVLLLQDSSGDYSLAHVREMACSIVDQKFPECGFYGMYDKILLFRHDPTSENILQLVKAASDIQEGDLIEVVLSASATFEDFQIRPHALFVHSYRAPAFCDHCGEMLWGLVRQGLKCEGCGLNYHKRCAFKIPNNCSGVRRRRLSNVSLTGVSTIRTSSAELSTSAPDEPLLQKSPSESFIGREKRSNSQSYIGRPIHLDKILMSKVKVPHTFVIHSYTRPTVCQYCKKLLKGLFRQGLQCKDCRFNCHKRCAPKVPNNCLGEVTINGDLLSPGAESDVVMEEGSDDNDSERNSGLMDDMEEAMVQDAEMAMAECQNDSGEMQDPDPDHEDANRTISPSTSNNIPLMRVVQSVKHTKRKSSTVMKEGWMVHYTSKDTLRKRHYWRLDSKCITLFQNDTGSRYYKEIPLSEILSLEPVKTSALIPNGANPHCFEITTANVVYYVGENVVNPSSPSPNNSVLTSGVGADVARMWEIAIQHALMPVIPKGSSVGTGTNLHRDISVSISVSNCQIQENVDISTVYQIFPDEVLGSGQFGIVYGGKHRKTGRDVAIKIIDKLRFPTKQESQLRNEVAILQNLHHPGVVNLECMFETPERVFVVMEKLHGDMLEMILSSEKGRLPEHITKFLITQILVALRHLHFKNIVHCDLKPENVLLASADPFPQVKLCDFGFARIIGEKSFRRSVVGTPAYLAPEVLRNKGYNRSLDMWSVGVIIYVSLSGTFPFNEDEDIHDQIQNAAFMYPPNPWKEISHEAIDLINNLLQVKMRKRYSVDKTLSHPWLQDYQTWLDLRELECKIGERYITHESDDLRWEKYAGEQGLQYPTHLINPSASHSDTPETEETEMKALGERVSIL
# Insulin prom inh = TRM-6 insulin promoter activity inhibition; TRM-6 cells, insulin promoter-eGFP reporter, imaging; reporter expression induced with tamoxifen; inhibition, % at 2 µM; hit rate 0.9% among 130,000;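 active = inhibition above the mean plus 3 SD, with well images judged a real hit on visual review, cut at about 60% in these data, passing the limit was not always enough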
# Starred values were filed as active, the others as inactive; i = inactive; ? = inconclusive; . = not tested or not shown; + = active, no number. Sampled rows, rich in hits. Any-hit rate of the full collection: about 2.1%.
SMILES,Arbovirus inh,Autophagy mod,RBBP9 inh,Insulin prom up,PKD1 inh,Insulin prom inh
Cc1cc(C(=O)NN)c2cc(Br)ccc2n1,-1,i,-11,.,-3,-87
Cn1c(SCC(=O)N/N=C/C=C\c2ccco2)nc2ccccc21,6,i,-13,0.43,-17,.
N#C/C(=C/c1ccc(N2CCCCC2)o1)C(=O)Nc1ccc(Cl)cc1,3,+,-3,.,-2,-270
Cc1ccc(CSc2nc3ccsc3c(=O)n2Cc2ccccn2)cc1,-17,i,-6,-0.27,-5,-26
CCC(C)/C(C)=N/NC(=O)c1ccc(CSc2nc3ccccc3s2)cc1 (stereo not given),-6,i,-11,0.23,2,100*
CC1Cc2ccccc2N1C(=O)C12CCC(C)(C(=O)C1)C2(C)C (stereo not given),-10,i,8,0.02,-4,95*
CC(=O)NC(CC(=O)OCC(=O)c1c(N)n(C)c(=O)n(C)c1=O)c1ccccc1 (stereo not given),4,i,-12,-0.61,-1,.
CC1CCCCN1C(=O)Cn1nnc(-c2cccnc2)n1 (stereo not given),5,i,-8,1.1,-4,-50
Cc1nn(-c2ccc([N+](=O)[O-])cc2)c2c1C(c1cccc(Br)c1)N1C(=N2)C(=O)Nc2ccccc21 (stereo not given),4,+,-9,-0.41,-12,37
COc1ccc(Cn2c(C)c(C)c(C#N)c2NC(=O)Nc2cccc(Cl)c2)cc1,79*,i,-5,0.75,-1,-19
CCOC(=O)Cn1c(=O)c(-c2cc(Br)ccc2N)nc2ccccc21,.,.,-4,6.8*,.,.
CCN(CC)CCNC(=O)c1c(C)n(-c2ccccc2)c2cc(Br)c(OC)cc12,-38,+,-3,0.25,-3,-8
C/C(=N\NC(=O)c1ccn(C)n1)c1ccc(NC(=O)C2CCCC2)cc1,-17,i,0,0.4,2,71*
Cc1ccc(C2SCC(=O)N2Cc2cn3ccsc3n2)o1 (stereo not given),8,+,-10,0.08,1,.
Cc1cc(C)n(-c2nc3sc4c(c3c(=O)[nH]2)CCCC4)n1,-32,+,-12,.,1,-4
O=C(Nc1ccccc1Cl)Oc1ccc(Cl)cc1Cl,.,.,5,-0.22,.,.
COc1ccccc1NC(=O)c1sc2nc(Cc3ccccc3)cc(C(F)(F)F)c2c1N,11,+,2,0.13,-6,41
Cc1ccc(NC(=O)Nc2ccc3c(c2)nc(C)n3C)cc1,-3,i,1,0.51,0,.
COc1ccc(-c2nnc(-c3cc(OC)c(OC)c(OC)c3)o2)cc1OC,38*,i,-6,-1.9,2,-344
CCOC(=O)COc1cccc2c(=O)n(CC(=O)NCc3ccc(F)cc3)ccc12,.,.,-3,-0.8,.,.
N#Cc1c(NC(=O)Cn2c(=O)oc3ccccc32)oc(-c2ccccc2)c1-c1ccccc1,-12,i,-6,0.18,-11,16
CC(=O)O/N=C1\C(=O)N(Cc2ccc(C)cc2)c2ccccc21,1,i,-31,-1.1,-3,0
Cc1cc(NC(c2ccc(Cl)cc2)c2ccc3cccnc3c2O)no1 (stereo not given),-25,+,-3,.,0,42
CCOc1cc(N(CC)CC)ccc1/C=C(/C#N)c1nc2ccccc2[nH]1,-8,+,-3,.,-18,-233
CCOC(=O)N1CCN(C(=S)NC(C)(C)C)CC1,2,i,5,.,1,15
SMILES,Arbovirus inh,Autophagy mod,RBBP9 inh,Insulin prom up,PKD1 inh,Insulin prom inh
Cc1ccc(NC(=O)c2ccc(NCCc3ccccc3)c([N+](=O)[O-])c2)cc1F,-12,+,-12,0.05,-4,-14
C=CCc1cc(Cl)ccc1OCCOCCNCCOC,-25,i,0,-0.36,-5,-19
Cc1nn(Cc2ccc(F)cc2)c(C)c1NC(=O)c1cc(-c2ccco2)on1,0,i,-6,0.99,-1,0
CNC(=O)c1[nH]cnc1C(=O)Nc1ccc(C)cc1,12,i,4,.,-4,54
O=C(NC(=S)Nc1ccc(CN2CCOCC2)cc1)c1ccc(-c2cccc(Cl)c2)o1,.,.,1,-1.2,.,.
CCOc1cc(-n2cnnn2)c(OCC)cc1NC(=O)c1cc2ccc(N(CC)CC)cc2oc1=O,.,+,5,.,2,-9
O=C(CCl)Nc1cc(SCC(O)CO)cc([N+](=O)[O-])c1 (stereo not given),-1,+,-1,?,-4,.
Cc1cc(C(=O)Oc2cccnc2)ccc1[N+](=O)[O-],7,i,-4,-0.21,14,83*
CCN1C(=O)/C(=C\c2cn(-c3ccccc3)nc2-c2cccnc2)SC1=S,-1,+,0,1.1,-2,-46
N#Cc1sc2nc(-c3cccs3)cc(-c3ccccc3)c2c1N,2,i,-11,.,-9,0
COc1ccc(/C=C(\C#N)C(=O)OCC(=O)Nc2c(C)cccc2C(C)C)cc1,-2,i,-8,3.4*,2,25
CCN(CC)S(=O)(=O)c1ccc2oc(C(=O)NCC3COc4ccccc4O3)c(C)c2c1 (stereo not given),11,+,-17,-3,-5,-16
O=C(NCC1CCCO1)C1CCN(S(=O)(=O)N2CCCC2)CC1 (stereo not given),2,i,-2,3.6*,-9,.
CCOc1ccc(/C=C/C(=O)C(C(N)=O)=C2SCCS2)cc1,12,i,1,0.96,-15,.
CCOc1ccc2nc(NC(=O)C3=NN(c4ccccc4)C(=O)CC3)sc2c1,52*,i,-11,-0.9,2,.
c1ccc(-c2noc(-c3ccncc3)n2)nc1,-9,i,-2,0.41,6,-61
COc1cccc(C(=O)NC2CCN(CC(=O)Nc3nccs3)CC2)c1,-4,i,-1,-1.2,-3,24
CCOC(=O)c1ccc(N2C(=O)CC(N3CCC(C(N)=O)(N4CCCCC4)CC3)C2=O)cc1 (stereo not given),-2,+,-7,.,-3,-420
O=C(CCN1CCN(c2ccccc2)CC1)N/N=C/c1ccccc1OC(F)F,-13,+,-2,0.01,0,.
COCCN=c1scc(-c2cc(OC)ccc2OC)n1/N=C/c1c[nH]c2ccccc12,-26,i,8,.,-3,0
O=C(O)CNC(=O)/C(=C\c1ccc2c(c1)OCO2)NC(=O)c1ccc(Br)cc1,12,i,-5,-1.3,4,0
COc1ccccc1C(=O)N1CCN(Cc2cn[nH]c2-c2ccc(F)cc2F)CC1,0,i,-4,0.6,-2,.
CCCSc1nc2c(cnn2-c2ccc(C)c(C)c2)c(=O)[nH]1,0,i,-10,-1.9,-6,.
CCOC(=O)Cc1csc(NC(=O)CSc2nnc(Cc3csc(N)n3)n2C)n1,-1,i,-7,0.23,-1,-8
CC(=O)NC1CSCC1OC(C)=O (stereo not given),2,i,3,-0.45,-1,-43
Cc1ccc(NC(=O)CC(O)(C(F)(F)F)C(F)(F)F)cc1,16,i,-2,-0.26,1,77*
CCOC(=O)N1CCC(=NNc2nc3ccccc3s2)CC1,.,.,-5,-1,.,.
CC1CC1C(=O)OCC(=O)NC(=O)NC12CC3CC(CC(C3)C1)C2 (stereo not given),15,i,-3,-1.2,-2,100*
O=C(CC1(O)C(=O)Nc2ccccc21)c1ccc(-n2cnnn2)cc1 (stereo not given),9,i,-4,0.96,-8,-17

# Compound activity as filed in PubChem BioAssay.
